Laboratory results as given in article PMC3725831 (European journal of inorganic chemistry, 2011).
Like-named read-outs stand apart in the source and are kept apart here.

Columns and labels:
[1] = system: cancer and normal colon cells; details: both cell lines (cancer and normal colon cells); cited from earlier work
[2] = system: HT-29 (human colon adenocarcinoma); test: MTS cytotoxicity assay, HT-29 cells; type: cell-based
Summary of the method: (§1)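 Cells grown in McCoy's 5a with 10% FBS, 1% NEAA and 2% HEPES at 37 °C, 5% CO2, then seeded at 2000–5,000/well 24 h before dosing. Test compound in DMSO (<0.5% final) was given as six-point 4-fold serial dilutions for 24, 48 or 72 h. Read-out was MTS plus phenazine methosulphate for 3 h, OD490 versus DMSO controls. IC50 from curves; mean ± SE, three replications.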

[3] = system: HCT-116 (human colon carcinoma); test: MTS cytotoxicity assay, HCT-116 cells; type: cell-based
Summary of the method: as §1

[4] = system: CCD-18Co (human colon fibroblasts); test: MTS cytotoxicity assay, non-cancerous CCD-18Co cells; type: cell-based
Summary of the method: as §1, with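 “Colon fibroblasts” for “Cells”, “EMEM” for “McCoy's 5a”, “1% L-glutamine” for “2% HEPES”, “CO2; used at PDL 26–35. Seeded” for “CO2, then seeded”, “MTS/phenazine” for “MTS plus phenazine”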

[5] = system: Caco-2 (human epithelial colorectal adenocarcinoma); test: MTS cytotoxicity assay, Caco-2 cells; type: cell-based
[6] = system: cisplatin-resistant ovarian and testicular cancer cell lines; details: ref 9c; cited from earlier work

Question: Which “inhibition of cell proliferation” value [1] does the source give for `N.N.[Cl][Pt][Cl]` [Cisplatin] here?
Answer: about 70%

Question: Which results are given for `COc1cc([C@@H]2c3cc4c(cc3[C@@H](O[C@@H]3O[C@@H]5CO[C@@H](C)O[C@H]5[C@H](O)[C@H]3O)[C@H]3COC(=O)[C@H]23)OCO4)cc(OC)c1O` [Etoposide]?
Answer: IC50 ([2]; HT-29, 24 h, read-out: IC50 HT-29 24 hours): 19.2 ± 0.8 µM; IC50 ([2]; HT-29, 48 h, read-out: IC50 HT-29 48 hours): 17.3 ± 1.9 µM; IC50 ([2]; HT-29, 72 h, read-out: IC50 HT-29 72 hours): 15.8 ± 2.4 µM; IC50 ([3]; HCT-116, 24 h, read-out: IC50 HCT-116 24 hours): 40.8 ± 0.5 µM; IC50 ([3]; HCT-116, 48 h, read-out: IC50 HCT-116 48 hours): 36.2 ± 2 µM; IC50 ([3]; HCT-116, 72 h, read-out: IC50 HCT-116 72 hours): 38.4 ± 1.2 µM; IC50 ([4]; 24 h, read-out: IC50 CCD-18Co 24 hours): 82.5 ± 3.1 µM; IC50 ([4]; 48 h, read-out: IC50 CCD-18Co 48 hours): 79.2 ± 1.2 µM; IC50 ([4]; 72 h, read-out: IC50 CCD-18Co 72 hours): 73.2 ± 1.9 µM; IC50 ([5]; Caco-2, 24 h, read-out: IC50 Caco-2 24 hours): 47.6 ± 0.8 µM; IC50 ([5]; Caco-2, 48 h, read-out: IC50 Caco-2 48 hours): 46.2 ± 1.9 µM; IC50 ([5]; Caco-2, 72 h, read-out: IC50 Caco-2 72 hours): 40.9 ± 1.5 µM

Question: Which “effectiveness against cisplatin-resistant cancer cell lines” value [6] does the source give for `Cc1ccnc2c1ccc1c(C)ccnc12.Cc1ccnc2c1ccc1c(C)ccnc12.O=S(=O)([O-])[O-].[O]=[V+2]` [metvan, bis(4,7-dimethyl-1,10-phenanthroline)sulfatooxovanadium(IV)] here?
Answer: highly effective
